From publication PMC6726563 (Structure (London, England : 1993), 2019)

Assays:
[1] = target: αVβ3** double mutant (β3-M180A and β3-R214G) transiently expressed on HEK293T cells (UniProt P06756); experiment: flow cytometry on cells
[2] = system: patients with glioblastoma; settings: ref Mason, 2015, cited from earlier work
αVβ3 [3] = settings: ref Reynolds et al., 2009; cited from earlier work
αVβ3 [4] = settings: ref Van Agthoven et al., 2014; Xiong et al., 2002; cited from earlier work
integrins αVβ3 and α5β1 = experiment: Integrin selectivity of knottins; format: binding
Human αVβ3 ectodomain = experiment: Crystal structure of knottin bound to αVβ3 ectodomain; settings: Mn2+
Summary of the method: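 Human αVβ3 ectodomain was expressed in insect cells and crystallized at 4 °C by hanging-drop vapor diffusion. Test compound (5 mM) was soaked into the crystals in well solution with 1 mM Mn2+ for 2–3 weeks. Crystals were harvested in 12% PEG 3500, 100 mM sodium acetate pH 4.5, 800 mM NaCl, 2 mM Mn2+ and 5 mM test compound. They were cryoprotected stepwise to 24% glycerol and flash frozen. Phases came from molecular replacement.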

αVβ3 [5] = settings: ref Kimura et al., 2009a; cited from earlier work
α5β1 = settings: ref Kimura et al., 2009a; cited from earlier work
[6] = target: native integrin α5β1 on K562 cells (human (endogenous in K562)) (UniProt P08648); experiment: flow cytometry on cells
UniProt P08648, sequence (P08648 42-1049, chain 1 of 2): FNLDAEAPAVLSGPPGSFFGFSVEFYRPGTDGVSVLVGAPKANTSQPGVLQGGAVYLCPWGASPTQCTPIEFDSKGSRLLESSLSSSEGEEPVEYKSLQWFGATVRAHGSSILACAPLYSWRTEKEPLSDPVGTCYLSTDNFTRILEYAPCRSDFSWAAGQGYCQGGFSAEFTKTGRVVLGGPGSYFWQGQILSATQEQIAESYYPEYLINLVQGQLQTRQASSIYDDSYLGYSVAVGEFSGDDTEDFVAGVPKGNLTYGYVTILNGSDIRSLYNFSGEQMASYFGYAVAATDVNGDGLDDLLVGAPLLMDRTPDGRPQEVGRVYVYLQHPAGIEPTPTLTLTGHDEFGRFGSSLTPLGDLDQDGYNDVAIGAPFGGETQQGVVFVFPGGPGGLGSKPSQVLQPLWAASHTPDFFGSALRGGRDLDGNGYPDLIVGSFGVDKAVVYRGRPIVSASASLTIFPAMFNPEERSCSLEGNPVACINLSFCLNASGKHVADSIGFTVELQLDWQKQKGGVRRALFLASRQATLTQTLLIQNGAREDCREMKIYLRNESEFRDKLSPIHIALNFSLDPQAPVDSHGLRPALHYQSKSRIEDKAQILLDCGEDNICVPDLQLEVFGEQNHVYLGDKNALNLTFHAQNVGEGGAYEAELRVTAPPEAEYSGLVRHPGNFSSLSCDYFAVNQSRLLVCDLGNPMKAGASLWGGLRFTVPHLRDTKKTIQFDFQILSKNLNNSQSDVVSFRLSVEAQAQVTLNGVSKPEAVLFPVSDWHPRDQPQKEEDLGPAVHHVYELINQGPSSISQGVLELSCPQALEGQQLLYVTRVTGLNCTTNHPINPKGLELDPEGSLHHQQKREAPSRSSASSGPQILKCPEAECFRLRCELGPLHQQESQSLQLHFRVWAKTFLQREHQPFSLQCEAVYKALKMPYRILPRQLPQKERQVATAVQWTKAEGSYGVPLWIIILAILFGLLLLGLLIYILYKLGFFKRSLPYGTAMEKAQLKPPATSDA
UniProt P08648, sequence (P05556 21-798, chain 2 of 2, further chain): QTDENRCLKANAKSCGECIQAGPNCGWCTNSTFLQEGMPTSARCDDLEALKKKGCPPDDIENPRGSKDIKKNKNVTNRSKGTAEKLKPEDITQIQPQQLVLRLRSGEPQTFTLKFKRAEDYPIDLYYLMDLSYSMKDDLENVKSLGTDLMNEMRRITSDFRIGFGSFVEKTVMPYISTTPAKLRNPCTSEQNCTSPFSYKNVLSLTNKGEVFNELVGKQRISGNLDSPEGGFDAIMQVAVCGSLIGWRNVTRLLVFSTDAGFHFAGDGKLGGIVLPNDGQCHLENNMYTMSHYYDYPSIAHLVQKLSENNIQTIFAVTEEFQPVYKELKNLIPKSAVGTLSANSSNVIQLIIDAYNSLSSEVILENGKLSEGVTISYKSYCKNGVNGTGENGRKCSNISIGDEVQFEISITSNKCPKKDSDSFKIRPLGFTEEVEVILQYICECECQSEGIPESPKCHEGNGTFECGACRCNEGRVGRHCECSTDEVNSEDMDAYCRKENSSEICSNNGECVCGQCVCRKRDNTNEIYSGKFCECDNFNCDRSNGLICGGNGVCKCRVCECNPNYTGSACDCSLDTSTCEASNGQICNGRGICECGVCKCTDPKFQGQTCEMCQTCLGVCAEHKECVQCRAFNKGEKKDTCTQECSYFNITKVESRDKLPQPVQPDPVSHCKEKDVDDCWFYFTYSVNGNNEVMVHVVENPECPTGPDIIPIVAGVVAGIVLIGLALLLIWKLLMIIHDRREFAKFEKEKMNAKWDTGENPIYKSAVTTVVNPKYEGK

[7] = target: native integrins expressed on U87MG (human (endogenous in U87MG)); experiment: flow cytometry on cells
[8] = target: recombinant integrin αVβ3 stably expressed on K562 cells (UniProt P06756); experiment: flow cytometry on cells

Work on “Alexa-647-labeled knottin 2.5F (designed binder)” yielded a percent of binding to wt-αVβ3 [1] of 85%.

In the case of “cilengitide: partial agonist targeting αVβ3”, the “pharmacokinetics (in words)” value ([2]; likely related to failure in glioblastoma) is given as “unfavorable pharmacokinetics”, the “survival of patients (in words)” value ([2]; primary targeting of αVβ3) is given as “failed to prolong survival of patients with glioblastoma” and the “agonist-like behavior (in words)” value (αVβ3 [3]) is given as “agonist-like behavior”. The “agonist/antagonist character at αVβ3” value (αVβ3 [4]) was “partial agonist”.

In the case of QG^5RGDWA^10P (disulfide) [2.5D], the “integrin selectivity (in words)” value (integrins αVβ3 and α5β1) is listed as “αVβ3-specific”, the “agonist character inferred from βA domain conformational change” value (Human αVβ3 ectodomain) is listed as “partial agonists” and the “affinity to αVβ3 (in words)” value (αVβ3 [5]) is listed as “nanomolar affinity”.

For RP^5RGDNP^10P (disulfide) [2.5F], the “integrin selectivity (in words)” value (integrins αVβ3 and α5β1) is given as “binds both αVβ3 and α5β1”, the “agonist character inferred from βA domain conformational change” value (Human αVβ3 ectodomain) is given as “partial agonists” and the “affinity to αVβ3 (in words)” value (αVβ3 [5]) is given as “nanomolar affinity”. For the same substance, the “affinity to α5β1 (in words)” value (α5β1) was “nanomolar affinity”.

Work on 2.5F-Fc fusion protein yielded a Kd [6] of 9.2 nM, a Kd [7] of 5.9 nM and a Kd [8] of 6.9 nM.

With “Alexa-647-labeled knottin 2.5D (designed binder)” the percent of binding to wt-αVβ3 [1] was 28%.

In the case of 2.5D-Fc fusion protein, the Kd [7] is reported as 1.7 nM and the Kd [8] is reported as 1.4 nM.
